The test system of assay [1] is Plasmodium falciparum. In words: In vitro antimalarial activity against Plasmodium falciparum K1 by [3H]hypoxanthine uptake. Type of assay: functional, organism-based.
Assay [2] relates to Plasmodium falciparum. The assay can be described thus: In vitro antimalarial activity against Plasmodium falciparum HB3 by [3H]hypoxanthine uptake. Type of assay: functional, organism-based.
The test system of another assay is Jurkat. In words: Inhibitory concentration against Jurkat cells. Particulars: Homo sapiens. Type of assay: functional, cell-based. In a few lines: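 Jurkat cells were grown in RPMI-1640 with 10% v/v FBS and 1% v/v L-glutamine at 37 °C under humidified 5% CO2, kept below 1 × 10⁶ cells/mL, with viability above 95%. Cells were plated at 1 × 10⁵/well and exposed to 10⁻¹⁰–10⁻⁴ M drug for 72 h, with final DMSO below 0.5% v/v. [³H]-thymidine (0.5 μCi/well) was added at 48 h for the final 24 h, and incorporation was read by β-scintillation counting.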

Another assay deals with HL-60. The assay can be described thus: Inhibitory concentration against HL60 cells. Type of assay: functional, cell-based. The following applies: Homo sapiens. A digest of the protocol: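 HL60 (2.5 × 10⁴/well) or Jurkat (1 × 10⁵/well) in RPMI-1640 with 10% FBS and 1% L-glutamine, 5% CO2, 37 °C. Exposed to 10⁻¹⁰–10⁻⁴ M for 72 h, final DMSO below 0.5% v/v. [3H]-thymidine (0.5 μCi) added for the final 24 h. Incorporation counted by β-scintillation.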

The compound `COP(=O)(OC)OCC[C@H]1O[C@@H]2O[C@]3(C)CC[C@H]4[C@H](C)CC[C@@H]([C@H]1C)[C@@]24OO3` displayed an IC50 in the assay with Plasmodium falciparum [1] of 2.2 nM.

In turn, `C[C@H]1[C@@H](CCOC(=O)c2ccc(C(=O)OCC[C@H]3O[C@@H]4O[C@]5(C)CC[C@H]6[C@H](C)CC[C@@H]([C@H]3C)[C@@]46OO5)cc2)O[C@@H]2O[C@]3(C)CC[C@H]4[C@H](C)CC[C@@H]1[C@@]24OO3` registered an IC50 in the assay on Plasmodium falciparum [1] of 4.6 nM.

`C[C@H]1[C@@H](CCOCc2ccc(COCC[C@H]3O[C@@H]4O[C@]5(C)CC[C@H]6[C@H](C)CC[C@@H]([C@H]3C)[C@@]46OO5)cc2)O[C@@H]2O[C@]3(C)CC[C@H]4[C@H](C)CC[C@@H]1[C@@]24OO3`: the IC50 with Plasmodium falciparum [1] is 2.4 nM.

For the compound `C[C@H]1[C@@H](CCOC(=O)c2cccc(C(=O)OCC[C@H]3O[C@@H]4O[C@]5(C)CC[C@H]6[C@H](C)CC[C@@H]([C@H]3C)[C@@]46OO5)c2)O[C@@H]2O[C@]3(C)CC[C@H]4[C@H](C)CC[C@@H]1[C@@]24OO3`, the IC50 in the assay on Plasmodium falciparum [1] was 42.2 nM.

Turning to `C[C@H]1[C@@H](CCOP(=O)(Oc2ccccc2)Oc2ccccc2)O[C@@H]2O[C@]3(C)CC[C@H]4[C@H](C)CC[C@@H]1[C@@]24OO3`, the IC50 in the assay with Plasmodium falciparum [1] turned out to be 3.1 nM.

`C[C@H]1[C@@H](CCOC(=O)c2ccccc2C(=O)OCC[C@H]2O[C@@H]3O[C@]4(C)CC[C@H]5[C@H](C)CC[C@@H]([C@H]2C)[C@@]35OO4)O[C@@H]2O[C@]3(C)CC[C@H]4[C@H](C)CC[C@@H]1[C@@]24OO3`: the values for the IC50 with Plasmodium falciparum [2] and in the assay with Plasmodium falciparum [1] were 1.6 nM and 2.6 nM, respectively.

For `C[C@H]1[C@@H](CCOCc2ccccc2COCC[C@H]2O[C@@H]3O[C@]4(C)CC[C@H]5[C@H](C)CC[C@@H]([C@H]2C)[C@@]35OO4)O[C@@H]2O[C@]3(C)CC[C@H]4[C@H](C)CC[C@@H]1[C@@]24OO3`, the results for the IC50 in the assay on Plasmodium falciparum [2] and with Plasmodium falciparum [1] were 1.3 nM and 2.9 nM, respectively.

Consider `C[C@H]1[C@@H](CCOCc2cccc(COCC[C@H]3O[C@@H]4O[C@]5(C)CC[C@H]6[C@H](C)CC[C@@H]([C@H]3C)[C@@]46OO5)c2)O[C@@H]2OC3(C)CC[C@H]4[C@H](C)CC[C@@H]1[C@@]24OO3` (single isomer, unassigned), for which the IC50 in the assay on Plasmodium falciparum [2] stood at 2.1 nM; in the assay with Plasmodium falciparum [1], 2.7 nM.

For `C[C@H]1[C@@H](CCOC(=O)CCCC(=O)OCC[C@H]2O[C@@H]3OC4(C)CC[C@H]5[C@H](C)CC[C@@H]([C@H]2C)[C@@]35OO4)O[C@@H]2OC3(C)CC[C@H]4[C@H](C)CC[C@@H]1[C@@]24OO3` (single isomer, unassigned), the figures for the 50% inhibitory concentration (IC50) in the assay on Plasmodium falciparum [2] and with Plasmodium falciparum [1] were 1.1 nM and 2.4 nM, respectively.

Regarding `C[C@H]1[C@@H](CCOC(=O)CCC(=O)OCC[C@H]2O[C@@H]3OC4(C)CC[C@H]5[C@H](C)CC[C@@H]([C@H]2C)[C@@]35OO4)O[C@@H]2OC3(C)CC[C@H]4[C@H](C)CC[C@@H]1[C@@]24OO3` (single isomer, unassigned), the IC50 in the assay on Plasmodium falciparum [2] came out at 1.4 nM; in the assay on Plasmodium falciparum [1] it was 1.8 nM.

Consider `C[C@@H]1CC[C@H]2[C@@H](C)C(=O)O[C@@H]3O[C@@]4(C)CC[C@@H]1[C@]32OO4` [ARTEMISININ], for which it took 12.3 nM to reach half-maximal inhibition in the assay on Plasmodium falciparum [1] (IC50). That is a double-digit nanomolar value.

As for `CC(=O)C1C(=O)C=C(C)OC1=O` (stereo not given) [DEHYDROACETIC ACID], the values for the half-maximal inhibitory concentration (IC50) in the assay with Jurkat and with HL-60 were 101000 nM and 1210 nM, respectively.

On to `COc1cccc2c1C(=O)c1c(O)c3c(c(O)c1C2=O)C[C@@](O)(C(=O)CO)C[C@@H]3O[C@H]1C[C@H](N)[C@H](O)[C@H](C)O1` [DOXORUBICIN], for which the IC50 in the assay on Jurkat was 1700 nM; with HL-60, 510 nM.

As a reminder, the IC50 is the midpoint of a concentration-inhibition curve. Lower therefore signals greater potency in that assay.

(Values after ChEMBL document CHEMBL1149086, “Antimalarial and antitumor evaluation of novel C-10 non-acetal dimers of 10beta-(2-hydroxyethyl)deoxoartemisinin” (J Med Chem, 2004).)
